ChEMBL document CHEMBL2390932, “(+)-Usnic acid enamines with remarkable cicatrizing properties” (Bioorg Med Chem, 2013)
In brackets after ≈: the same amount, converted by molar mass. Activity calls are given as the source filed them. The calls are words filed in the database; no cut-off is given here.

Assays:
Mus musculus [1] = experiment: Wound healing activity in Swiss albino mouse circular excision wound model assessed as wound contraction applied topically qd after 2 days relative to control; assay type: functional; design: concentration or dose not given beside the values
Mus musculus [2] = experiment: Wound healing activity in Swiss albino mouse circular excision wound model assessed as hydroxyproline content in skin applied topically qd after 7 days by spectrophotometric analysis; assay type: functional
How it was run: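 Skin from ointment-treated mouse wounds (7 days) dried at 60–70 °C to constant weight, then hydrolyzed in 6 N HCl for 3 h at 130 °C. Hydrolysate neutralized to pH 7, oxidized with chloramine T and reacted with Ehrlich reagent at 60 °C. Read at 557 nm and reported as mg/g with S.E.M.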

Mus musculus [3] = experiment: Wound healing activity in Swiss albino mouse circular excision wound model assessed as wound contraction applied topically qd after 4 days relative to control; assay type: functional; design: concentration or dose not given beside the values
Rattus norvegicus = experiment: Wound healing activity in Sprague-Dawley rat linear incision wound model assessed as tensile strength of wound applied topically qd for 9 days measured on day 10 by tensiometer (reference value: 10.6%); assay type: functional
HaCaT [4] = experiment: Wound healing activity in human HaCaT cells assessed as wound closure rate at 2.5 ug/mL after 24 hrs by inverted microscopic analysis; assay type: functional, cell-based
How it was run: (§1)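 Confluent HaCaT monolayers scratched with a pipette tip, washed, re-fed with medium and exposed to compound for 24 h; 20% (v/v) platelet lysate served as positive control. Cells fixed in 3.7% formaldehyde and stained with 0.1% toluidine blue. Wound width measured by inverted microscope with camera at 0 and 24 h; closure taken as the width difference. Results expressed relative to control mean (100%), two independent experiments, n = 20 each.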

HaCaT [5] = experiment: Wound healing activity in human HaCaT cells assessed as wound closure rate at 2 ug/mL after 24 hrs by inverted microscopic analysis; assay type: functional, cell-based; how it was run: as §1
HaCaT [6] = experiment: Wound healing activity in human HaCaT cells assessed as wound closure rate at 1.7 ug/mL after 24 hrs by inverted microscopic analysis; assay type: functional, cell-based; how it was run: as §1
Mus musculus [7] = experiment: Wound healing activity in Swiss albino mouse circular excision wound model assessed as wound contraction applied topically qd after 6 days (reference value: 3.41%); assay type: functional
Mus musculus [8] = experiment: Wound healing activity in Swiss albino mouse circular excision wound model assessed as wound contraction applied topically qd measured on the same day relative to control; assay type: functional; design: concentration or dose not given beside the values
Mus musculus [9] = experiment: Wound healing activity in Swiss albino mouse circular excision wound model assessed as wound contraction applied topically qd after 8 days (reference value: 2.18%); assay type: functional
HaCaT [10] = experiment: Wound healing activity in human HaCaT cells assessed as wound closure rate at 2.2 ug/mL after 24 hrs by inverted microscopic analysis; assay type: functional, cell-based; how it was run: as §1
HaCaT [11] = experiment: Cytotoxicity against human HaCaT cells after 24 hrs by neutral red dye uptake assay; assay type: cell-based; settings: for IC50: Homo sapiens, HaCaT; for IC05: human, hacat
How it was run: (§2)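 Cells kept in DMEM with 10% FBS at 37 °C, 5% CO2. Seeded at 20,000 cells/well, grown 24 h, then exposed 24 h to a concentration series. Neutral red (0.05%) added for 3 h at 37 °C, dye extracted with 1% acetic acid in 50% ethanol, absorbance read at 540 nm. IC50, IC05 and 95% confidence intervals derived from a downhill logistic curve fit.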

HaCaT [12] = experiment: Wound healing activity in human HaCaT cells assessed as wound closure rate at 5 uM after 24 hrs by inverted microscopic analysis; assay type: functional, cell-based; how it was run: as §1
Mus musculus [13] = experiment: Wound healing activity in Swiss albino mouse circular excision wound model assessed as wound contraction applied topically qd after 10 days (reference value: 6.29%); assay type: functional
HaCaT [14] = experiment: Wound healing activity in human HaCaT cells assessed as wound closure rate at 2.1 ug/mL after 24 hrs by inverted microscopic analysis; assay type: functional, cell-based; how it was run: as §1
Bos taurus [15] = species on record: Bos taurus; experiment: Inhibition of bovine hyaluronidase assessed as sodium hyaluronate conversion to N-acetylglucosamine at 100 ug/ml by spectrophotometric analysis relative to control
[16] = molecular target: T1, Neutrophil elastase (Homo sapiens) (UniProt P08246); experiment: Inhibition of human neutrophil elastase assessed as N-methoxysuccinyl-Ala-Ala-Pro-Val p-nitroanilide conversion to p-nitroaniline at 50 ug/ml after 1 hr by spectrophotometric analysis relative to control
T1 sequence (whole entry): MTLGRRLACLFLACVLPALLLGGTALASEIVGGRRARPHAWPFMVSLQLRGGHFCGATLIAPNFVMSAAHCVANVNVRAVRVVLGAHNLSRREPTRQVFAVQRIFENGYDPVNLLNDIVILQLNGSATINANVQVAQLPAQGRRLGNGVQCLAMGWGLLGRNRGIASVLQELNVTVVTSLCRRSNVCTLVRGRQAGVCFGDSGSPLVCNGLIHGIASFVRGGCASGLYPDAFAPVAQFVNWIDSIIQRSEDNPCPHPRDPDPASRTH
How it was run: (§3)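 Sample and human neutrophil elastase (17 mU/ml) mixed in 0.1 M Tris–HCl, pH 7.5, and held 5 min at 25 °C. MeOSuc-Ala-Ala-Pro-Val p-nitroanilide was added and the mixture incubated 1 h at 37 °C. Reaction stopped with soybean trypsin inhibitor (1 mg/ml); p-nitroaniline absorbance read immediately. Inhibition given as % with S.E.M.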

Bos taurus [17] = species on record: Bos taurus; experiment: Inhibition of bovine hyaluronidase assessed as sodium hyaluronate conversion to N-acetylglucosamine at 50 ug/ml by spectrophotometric analysis relative to control
[18] = molecular target: T1, Neutrophil elastase (Homo sapiens); experiment: Inhibition of human neutrophil elastase assessed as N-methoxysuccinyl-Ala-Ala-Pro-Val p-nitroanilide conversion to p-nitroaniline at 100 ug/ml after 1 hr by spectrophotometric analysis relative to control; how it was run: as §3
Hathewaya histolytica [19] = experiment: Inhibition of Clostridium histolyticum collagenase using N-[3-(2-Furyl)acryloyl]-Leu-Gly-Pro-Ala as substrate at 50 ug/ml after 15 mins by spectrophotometric analysis relative to control
How it was run: (§4)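 Samples dissolved in DMSO and diluted in 50 mM Tricine buffer (0.4 M NaCl, 0.01 M CaCl2, pH 7.5). Clostridium histolyticum collagenase and sample preincubated 5 min at 25 °C, then incubated 15 min. FALGPA substrate, prepared at 2 mM in the same buffer, was then added. Inhibition given as % with S.E.M.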

Hathewaya histolytica [20] = experiment: Inhibition of Clostridium histolyticum collagenase using N-[3-(2-Furyl)acryloyl]-Leu-Gly-Pro-Ala as substrate at 100 ug/ml after 15 mins by spectrophotometric analysis relative to control; how it was run: as §4
A-431 = experiment: Cytotoxicity against human A431 cells after 24 hrs by neutral red dye uptake assay; assay type: functional, cell-based; settings: A-431, 24 h; how it was run: as §2

| SMILES | inhibition (Bos taurus [15]) [%] | inhibition [16] [%] | inhibition (Bos taurus [17]) [%] | inhibition [18] [%] | inhibition (Hathewaya histolytica [19]) [%] | Activity (Mus musculus [1]) [%] | Activity (Mus musculus [2]) [mg/g] | Activity (Mus musculus [3]) [%] | Activity (Rattus norvegicus) [%] | Activity (HaCaT [4]) | Activity (HaCaT [5]) | Activity (HaCaT [6]) | Activity (Mus musculus [7]) [%] | Activity (Mus musculus [8]) [%] | Activity (Mus musculus [9]) [%] | Activity (HaCaT [10]) | IC50 (HaCaT [11]) [µg/mL] | Activity (HaCaT [12]) | Activity (Mus musculus [13]) [%] | Activity (HaCaT [14]) | other results |
| --- | --- | --- | --- | --- | --- | --- | --- | --- | --- | --- | --- | --- | --- | --- | --- | --- | --- | --- | --- | --- | --- |
| CC(=O)c1c(O)c(C)c(O)c2c1OC1=CC(=O)/C(=C(/C)NCCS(=O)(=O)O)C(=O)[C@@]12C | – | – | – | – | – | 17.74 | 30.8 | 14.52 | 29.3 | Active | Active | Active | 11.42 | 19.33 | 5.04 | Active | 47 (≈ 104 µM) | Active | 2.29 | Active | – |
| CC(=O)c1c(O)c(C)c(O)c2c1OC1=CC(=O)/C(=C(/C)N[C@@H](Cc3ccc(O)cc3)C(=O)O)C(=O)[C@@]12C | – | – | – | – | – | – | – | – | – | Active | Active | Active | – | – | – | Active | 13 (≈ 25.6 µM) | Active | – | Active | IC50 (A-431): 36 µg/mL (≈ 70.9 µM); IC05 (HaCaT [11]): 1.3 µg/mL |
| CC(=O)c1c(O)c(C)c(O)c2c1OC1=CC(=O)/C(=C(/C)NCCc3c[nH]c4ccccc34)C(=O)[C@@]12C | – | – | – | – | – | – | – | – | – | – | – | – | – | – | – | – | 5.3 (≈ 10.9 µM) | – | – | – | IC50 (A-431): 29 µg/mL (≈ 59.6 µM); IC05 (HaCaT [11]): 2.5 µg/mL |

Now from value to compound, other results behind:

| inhibition (Bos taurus [15]) [%] | inhibition [16] [%] | inhibition (Bos taurus [17]) [%] | inhibition [18] [%] | inhibition (Hathewaya histolytica [19]) [%] | SMILES | Activity (Mus musculus [1]) [%] | Activity (Mus musculus [2]) [mg/g] | Activity (Mus musculus [3]) [%] | Activity (Rattus norvegicus) [%] | Activity (HaCaT [4]) | Activity (HaCaT [5]) | Activity (HaCaT [6]) | Activity (Mus musculus [7]) [%] | Activity (Mus musculus [8]) [%] | Activity (Mus musculus [9]) [%] | Activity (HaCaT [10]) | IC50 (HaCaT [11]) [µg/mL] | Activity (HaCaT [12]) | Activity (Mus musculus [13]) [%] | Activity (HaCaT [14]) | other results |
| --- | --- | --- | --- | --- | --- | --- | --- | --- | --- | --- | --- | --- | --- | --- | --- | --- | --- | --- | --- | --- | --- |
| 18.3 | 21.3 | 10 | 30.1 | 20.8 | CC(=O)c1c(O)c(C)c(O)c2c1OC1=CC(=O)/C(=C(/C)NCCSSCCN/C(C)=C3\C(=O)C=C4Oc5c(C(C)=O)c(O)c(C)c(O)c5[C@@]4(C)C3=O)C(=O)[C@@]12C | 17.95 | 20.4 | 15.92 | 15.91 | – | – | – | 12.48 | 19.25 | 6.48 | – | – | – | 2.96 | – | inhibition (Hathewaya histolytica [20]): 29.3% |
| 15.6 | 15.3 | 10.2 | 20.4 | 19.5 | CC(=O)c1c(O)c(C)c(O)c2c1OC1=CC(=O)/C(=C(/C)NCCS)C(=O)[C@@]12C | 16.41 | 39.8 | 13.74 | 35.2 | Active | Active | Active | 10.25 | 19.46 | 4.42 | Active | 155 (≈ 384 µM) | Active | 1.39 | Active | inhibition (Hathewaya histolytica [20]): 27.3%; IC05 (HaCaT [11]): 43 µg/mL |
| 41.9 | 13.3 | 35.3 | 15.3 | 20.7 | CC(=O)c1c(O)c(C)c(O)c2c1OC1=CC(=O)/C(=C(/C)N)C(=O)[C@@]12C | – | – | – | – | – | – | – | – | – | – | – | – | – | – | – | inhibition (Hathewaya histolytica [20]): 33.1% |
